This note sets out measurements from ChEMBL document CHEMBL1140321, “Synthesis and biological evaluation of acyclic 3-[(2-hydroxyethoxy)methyl] analogues of antiviral furo- and pyrrolo[2,3-d]pyrimidine nucleosides” (J Med Chem, 2005).

Experiment [1] has as its system HEL. Briefly: Concentration required to inhibit vaccinia virus induced cytopathogenicity in HEL cells by 50%. In kind it is functional, cell-based. As to conditions: Homo sapiens.
In experiment [2] the test system is HEL. The experiment can be described thus: Concentration required to cause a microscopically visible alteration of cell morphology in HEL cells. As to conditions: Homo sapiens. In kind it is functional.
Experiment [3] concerns CCRF-CEM. The experiment can be described thus: Concentration required to inhibit human immunodeficiency virus-2 (strain ROD) induced cytopathogenicity in CEM cells by 50%. In kind it is functional, cell-based. The method, boiled down: (§1)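 Human CEM cells (~3 × 10^5 cells/cm³) were infected with 100 CCID50/mL of HIV-1(IIIB) or HIV-2(ROD) and seeded into wells with compound dilutions. After 4 days at 37 °C, HIV-induced giant-cell formation was examined microscopically and EC50 was taken as the concentration giving 50% inhibition.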

Experiment [4] deals with HEL. Briefly: Concentration required to inhibit human cytomegalovirus strain AD169 induced cytopathogenicity in HEL cells by 50%. In kind it is functional, cell-based.
Experiment [5] has as its system HEL. Briefly: Concentration required to inhibit human cytomegalovirus strain Davis induced cytopathogenicity in HEL cells by 50%. The format is functional, cell-based.
Experiment [6] concerns HEL. Briefly: Concentration required to inhibit HEL cell proliferation by 50%. In kind it is functional. As to conditions: Homo sapiens.
For experiment [7], the system named is HEL. The experiment can be described thus: Concentration required to inhibit vesicular stomatitis virus induced cytopathogenicity in HEL cells by 50%. In kind it is functional, cell-based. As to conditions: Homo sapiens.
In experiment [8] the test system is HEL. The experiment can be described thus: Concentration required to inhibit herpes simplex virus type 2 induced cytopathogenicity in HEL cells by 50%. Particulars: Homo sapiens. In kind it is functional, cell-based.
Experiment [9] concerns HEL. The experiment can be described thus: Concentration required to inhibit herpes simplex virus type 1 induced cytopathogenicity in HEL cells by 50%. In kind it is functional, cell-based. Particulars: Homo sapiens.
The test system of experiment [10] is HEL. Briefly: Concentration required to inhibit Varicella-Zoster virus (strain OKA) induced cytopathogenicity in HEL cells by 50%. Particulars: Homo sapiens. In kind it is functional, cell-based.
Experiment [11] concerns CCRF-CEM. The experiment can be described thus: Concentration required to inhibit human immunodeficiency virus-1 (strain IIIb) induced cytopathogenicity in CEM cells by 50%. The format is functional, cell-based. The method, boiled down:
as §1

For experiment [12], the system named is HEL. Briefly: Concentration required to inhibit Varicella-Zoster virus (strain 07/1) induced cytopathogenicity in HEL cells by 50%. In kind it is functional, cell-based. Particulars: Homo sapiens.
Experiment [13] concerns HEL. The experiment can be described thus: Concentration required to inhibit cell proliferation in HEL cells by 50%. The format is functional. Particulars: Homo sapiens.

pEC50: −log10 of the molar value.

Take `C#Cc1cn(COCCO)c(=O)[nH]c1=O`: the pEC50 in [1] was < 3.40; in [3], < 3.60; in experiment [4], < 3.40; in experiment [5] it was < 3.40; in experiment [7] it was < 3.40; in experiment [8], < 3.40. The pEC50 in experiment [9] is < 3.40; in [10] it was < 3.40; in [11], < 3.60; in [12] it was < 3.40. In addition, the MCC in experiment [2] was > 400 µM. In addition, the CC50 in experiment [6] was > 200 µM.
For the compound `O=c1nc2occc2cn1COCCO`, the pEC50 in experiment [1] was < 3.40; in experiment [3], < 3.60; in experiment [4], < 3.40; in [5], < 3.40; in [7], < 3.40; in experiment [8] it was < 3.40. Further, the pEC50 in experiment [9] was < 3.40; in [10] it was < 4.00; in experiment [11], < 3.60; in experiment [12], < 3.40. Besides, in experiment [2], the MCC is > 400 µM. In addition, in experiment [13], the CC50 was > 200 µM.
For `CCCCCCCC#Cc1cc2cn(COCCO)c(=O)nc2o1`, the pEC50 in [1] was < 4.40; in experiment [3], < 5.00; in experiment [4], < 4.70; in experiment [5], < 4.70; in experiment [7], < 4.40; in experiment [8], < 4.40. Further, the pEC50 is < 4.40 in experiment [9], < 4.70 in [10], < 5.00 in experiment [11] and < 4.70 in [12]. Moreover, the MCC in experiment [2] came out at 200 µM. Further, the CC50 in experiment [13] was > 50 µM.
As for `CCCCCCCc1cc2cn(COCCO)c(O)nc-2n1`, the pEC50 is < 3.70 in experiment [1]; < 3.60 in [3]; < 3.40 in experiment [4]; 3.40 in experiment [5]; < 3.70 in experiment [7]; < 3.70 in experiment [8]. The pEC50 is < 3.70 in [9], 3.83 in experiment [10], < 3.60 in [11] and 3.81 in [12]. For the same compound, the MCC in experiment [2] is ≥ 400 µM. This compound displayed a CC50 in experiment [13] of 119 µM.
On to `CCCCc1cc2cn(COCCO)c(O)nc-2n1`, for which the pEC50 is < 3.40 in experiment [1]; < 3.60 in experiment [3]; < 3.40 in experiment [4]; < 3.40 in experiment [5]; < 3.40 in [7]; < 3.40 in experiment [8]. Also, the pEC50 in [9] was < 3.40; in [10], < 3.40; in experiment [11], < 3.60; in experiment [12], < 3.40. Besides, in [2], the MCC is > 400 µM. For the same compound, the CC50 in [13] is > 200 µM.
As to `CCCCCc1cc2cn(COCCO)c(O)nc-2n1`, the pEC50 in [1] is < 3.40; in [3] it was < 3.60; in experiment [4] it was < 3.40; in [5] it was < 3.40; in [7], < 3.40; in experiment [8], < 3.40. Further, the pEC50 is < 3.40 in experiment [9], < 3.40 in experiment [10], < 3.60 in experiment [11] and < 3.40 in experiment [12]. Further, the MCC in experiment [2] was > 400 µM. In addition, in [13], the CC50 was > 200 µM.
Consider `CCCCCCCCCCc1cc2cn(COCCO)c(O)nc-2n1`, for which the pEC50 in experiment [1] is < 4.80; in [3], < 5.00; in [4], 5.29; in experiment [5], 5.74; in experiment [7], < 4.80; in experiment [8] it was < 4.80. In addition, the pEC50 in experiment [9] was < 4.80; in [10], 5.19; in experiment [11], < 5.00; in [12], 5.24. In experiment [2], this compound registered an MCC of 80 µM. In experiment [13], this compound showed a CC50 of 32 µM.
Take `CCCCCCCCCCCc1cc2cn(COCCO)c(=O)nc2o1`: the pEC50 in [1] was < 4.40; in [3], < 3.60; in [4], < 4.80; in experiment [5], < 4.80; in [7], < 4.40; in experiment [8], < 4.40. Also, the pEC50 is < 4.40 in experiment [9], < 4.80 in experiment [10], < 3.60 in [11] and < 4.80 in experiment [12]. Also, the MCC in experiment [2] came out at 80 µM. In experiment [13], this compound gave a CC50 of 132 µM.
